Results on 15 molecules are retold here after ChEMBL document CHEMBL2440013, “New quaternary ammonium camphor derivatives and their antiviral activity, genotoxic effects and cytotoxicity” (Bioorg Med Chem, 2013).

The structures appear in SMILES notation. Where a name gives a salt, the structure may show the parent alone.

Series [1] can be described thus: Antiviral activity against Influenza virus A/California/07/09 (H1N1)pdm09 infected in MDCK cells assessed as inhibition of viral replication incubated for 1 hr prior to viral infection measured after 48 hrs by hemagglutination reaction. It counts as functional, cell-based, Influenza A virus (A/California/07/2009(H1N1)). The gist of the method:
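MDCK monolayers in MEM were pre-incubated with compound for 1 h at 37 °C before infection, then held 48 h at 37 °C in 5% CO2. Virus yield was read by haemagglutination: equal volumes of supernatant and 1% chicken erythrocytes, 60 min at room temperature. Triplicates were run. EC50 was the concentration that halved virus production (0.3 log10 EID50 titre drop).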

Series [2] can be described thus: Cytotoxicity against MDCK cells after 48 hrs by MTT assay. The conditions noted are these: dog, read-out: CTD50. The class given is cell-based, Canis lupus familiaris. The procedure, abridged:
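MDCK cells were grown in MEM at 37 °C, 5% CO2 to a confluent monolayer. They were then exposed for 48 h to twofold dilutions (1000–4 µg/ml in MEM), washed twice with saline, and given MTT ([…] in saline) for 1 h. Formazan was dissolved in DMSO and OD read at 535 nm. Triplicates were run. CTD50 is the concentration halving OD versus control wells.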
(Tetrazolium dyes change colour on reduction, which living cells bring about.)

The nature of series [3]: Selectivity index, ratio of CTD50 for MDCK cells to EC50 for Influenza A virus California/07/09(H1N1) pdm09 infected in MDCK cells. The settings on record: dog, read-out: Selectivity Index. It counts as toxicity, cell-based. The gist of the method: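 CTD50 came from MDCK cells given twofold dilutions (1000–4 µg/ml) in MEM for 48 h at 37 °C, 5% CO2. CTD50 was the concentration halving OD versus control. SI is CTD50 divided by EC50 from the haemagglutination-based antiviral assay.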

Series [4] deals with U-937. Kind of series: Cytotoxicity against human U937 cells after 72 hrs by MTT assay. The class given is functional. The gist of the method:
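Cells were grown in RPMI-1640 with 10% embryonic calf serum, 2 mmol/L L-glutamine, gentamicin and lincomycin. Compounds in DMSO were added, then 72 h at 37 °C, 5% CO2. Three wells per concentration, with untreated cells as control. 1% MTT for 4 h, DMSO for 15 min, OD 570 nm. CTD50 is the concentration killing 50% of cells.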

Series [5] is described as follows: Toxicity in Escherichia coli BL21(DE3) expressing pET36b-gfp assessed as inhibition of IPTG-induced reporter protein GFP synthesis at 150 uM after 1.5 hrs by fluorophotometry relative to control. The conditions noted are these: Escherichia coli BL21(DE3) cells expressing pET36b-gfp, read-out: Activity. The gist of the method:
(§1)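 E. coli BL21(DE3) carrying the IPTG-inducible gfp plasmid was grown in LB at 37 °C with shaking to D600 0.4–0.5, then treated with compound for 1.5 h. OD600 and GFP emission 500–600 nm (excitation 491 nm) were read. Control cells were untreated, with 1 mM IPTG (final) added after 1.5 h. Fluorescence decreases of 20% and 50% versus control were counted as toxic and extremely toxic.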

The test system of series [6] is Escherichia coli. Kind of series: Induction of mutagenicity in Escherichia coli BL21(DE3) expressing pRAC-gfp assessed as modulation of reporter protein GFP synthesis at 150 uM incubated for 1.5 hrs followed by plasmid maturation measured after 1.5 hrs by fluorophotometry relative to control. The class given is toxicity.
Series [7] can be described thus: Toxicity in Escherichia coli BL21(DE3) expressing pET36b-gfp assessed as inhibition of IPTG-induced reporter protein GFP synthesis at 2 uM after 1.5 hrs by fluorophotometry relative to control. The settings on record: Escherichia coli BL21(DE3) cells expressing pET36b-gfp, read-out: Activity. The gist of the method:
as §1

The test system of series [8] is Escherichia coli. Kind of series: Induction of mutagenicity in Escherichia coli BL21(DE3) expressing pRAC-gfp assessed as modulation of reporter protein GFP synthesis at 2 uM incubated for 1.5 hrs followed by plasmid maturation measured after 1.5 hrs by fluorophotometry. It counts as toxicity.
The test system of series [9] is Escherichia coli. Kind of series: Induction of mutagenicity in Escherichia coli BL21(DE3) expressing pRAC-gfp assessed as induction of reporter protein GFP synthesis at 10 ug/ml incubated for 1.5 hrs followed by plasmid maturation measured after 1.5 hrs by fluorophotometry. The class given is toxicity. The procedure, abridged:
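BL21(DE3) carried pRAC-gfp, with GFP under the Proteus mirabilis recA regulatory region. Cells were grown in LB at 37 °C with shaking to OD600 0.4–0.5, given compound, grown 1.5 h, then held 1.5 h at 4–6 °C for chromophore maturation. OD600 and GFP emission (500–600 nm, excitation 491 nm) were measured. Controls were water (negative) and nalidixic acid […] (positive). Result is % change in GFP versus control.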

For orientation: EC50 means the concentration giving half of the maximal effect. On to `CCN(CC)CC/N=C1\C[C@H]2CC[C@]1(C)C2(C)C`, for which the EC50 in series [1] (Influenza A virus, pdm09, MDCK) was 10 µM. The CC50 at 48 h in series [2] amounted to 807 µM. The selectivity ratio in [3] amounted to 81.
The matching figures for `CC[N+](CC)(CCCCC[N+](CC)(CC)CC/N=C1\C[C@H]2CC[C@]1(C)C2(C)C)CC/N=C1\C[C@H]2CC[C@]1(C)C2(C)C`: 14.7 µM, 1280 µM and 87.
Take `CC[N+](CC)(CCCCCC[N+](CC)(CC)CC/N=C1\C[C@H]2CC[C@]1(C)C2(C)C)CC/N=C1\C[C@H]2CC[C@]1(C)C2(C)C.[Br-].[Br-]`: the EC50 in series [1] (Influenza A virus, pdm09, MDCK) came out at 81.2 µM. Besides, the CTD50 in [4] came out at 82.1 µM. The CC50 at 48 h in series [2] was found to be 1710 µM. Also, the selectivity ratio in series [3] came to 21.
In the case of `CC[N+](CC)(CCCCCCCC[N+](CC)(CC)CC/N=C1\C[C@H]2CC[C@]1(C)C2(C)C)CC/N=C1\C[C@H]2CC[C@]1(C)C2(C)C`, in series [1] (Influenza A virus, pdm09, MDCK), the EC50 is 13.2 µM. The inhibition at 1.5 h, 150 µM in [5] was 67%. The Activity in series [6] turned out to be 57%. Further, the CC50 at 48 h in [2] worked out at 552 µM. In addition, the selectivity ratio in [3] came to 42.
As for `CC[N+](CC)(CCCCCCCCC[N+](CC)(CC)CC/N=C1\C[C@H]2CC[C@]1(C)C2(C)C)CC/N=C1\C[C@H]2CC[C@]1(C)C2(C)C`, the EC50 in series [1] (Influenza A virus, pdm09, MDCK) was 6.9 µM. In addition, in series [5], the inhibition at 1.5 h, 150 µM is 65%. Besides, the Activity in [6] stood at 51%. For the same molecule, in series [2], the CC50 at 48 h turned out to be 578 µM. The selectivity ratio in series [3] came to 82.
For `CC[N+](CC)(CCCCCCCCCC[N+](CC)(CC)CC/N=C1\C[C@H]2CC[C@]1(C)C2(C)C)CC/N=C1\C[C@H]2CC[C@]1(C)C2(C)C`, the EC50 in series [1] (Influenza A virus, pdm09, MDCK) was found to be 55.3 µM. The inhibition at 1.5 h, 150 µM in series [5] worked out at 78%. Further, the Activity in series [6] worked out at 70%. For the same molecule, the CC50 at 48 h in [2] was determined as 285 µM. Besides, the selectivity ratio in [3] was 5.
Taken in the same sequence, the figures for `CC[N+](CC)(CCCCCCCCCCCC[N+](CC)(CC)CC/N=C1\C[C@H]2CC[C@]1(C)C2(C)C)CC/N=C1\C[C@H]2CC[C@]1(C)C2(C)C` were 59.9 µM, 89%, 74%, 128 µM and 2.
In the case of `CC[N+](CC)(CC/N=C1\C[C@H]2CC[C@]1(C)C2(C)C)Cc1ccc(C[N+](CC)(CC)CC/N=C2\C[C@H]3CC[C@]2(C)C3(C)C)cc1`, the EC50 in [1] (Influenza A virus, pdm09, MDCK) worked out at 43.4 µM. The CC50 at 48 h in series [2] was determined as 1450 µM. The selectivity ratio in series [3] is 33.
Regarding `CC[N+](C)(CC)CC/N=C1\C[C@H]2CC[C@]1(C)C2(C)C`, the EC50 in series [1] (Influenza A virus, pdm09, MDCK) stood at 40.4 µM. The CC50 at 48 h in [2] was found to be 1890 µM.
On to `CC[N+](CC)(CC)CC/N=C1\C[C@H]2CC[C@]1(C)C2(C)C`, for which, in [1] (Influenza A virus, pdm09, MDCK), the EC50 came to 140 µM. In addition, the CC50 at 48 h in [2] stood at 1780 µM. In addition, the selectivity ratio in [3] stood at 13.
On to `CC12CCC(CC1=O)C2(C)C` (single isomer, unassigned; (+)) [CAMPHOR], for which, in series [7], the inhibition at 1.5 h, 2 µM is 6%. Also, the half-maximal effective concentration (EC50) in [1] (mdck) amounted to 1640 µM. Also, the Activity in series [8] turned out to be 5%. Besides, the CC50 at 48 h in series [2] is 3290 µM. Moreover, the selectivity ratio in [3] worked out at 2.
Consider `NC12CC3CC(CC(C3)C1)C2` [AMANTADINE], for which the EC50 in [1] (mdck) amounted to 64.2 µM. The CC50 at 48 h in [2] stood at 284 µM. In addition, the selectivity ratio in series [3] was 4.
Take `CC(N)C1C[C@@H]2CC[C@H]1C2` (stereo partly specified) [DEITIFORIN]: the CC50 at 48 h in [2] was 1270 µM.
Consider `CCn1cc(C(=O)O)c(=O)c2ccc(C)nc21` [NALIDIXIC ACID], for which the Activity in [9] is reported as 500%.
As to `CC(N)C12CC3CC(CC(C3)C1)C2` (stereo unspecified) [RIMANTADINE HYDROCHLORIDE], the EC50 in [1] (Influenza A virus, pdm09, MDCK) amounted to 67 µM. For the same molecule, in series [2], the CC50 at 48 h was found to be 335 µM. Further, in series [3], the selectivity ratio was 5.
